Results on three molecules are retold here after PMC5943194 (Environmental science and pollution research international, 2017).

“Also recorded” adds a separate entry of the source.

One data set relates to RyRs. The settings on record: ref Pessah et al. 2009; cited from earlier work.
Data set [1] has as its system CAR-dependent CYP2B6 mRNA in HepaRG cells. The experiment in a line: CAR-agonistic response: induction of CYP2B6 mRNA in differentiated HepaRG cells. Type of data set: cell-based, human. The settings on record: CYP2B6 mRNA, HepaRG, 24 h, relative to PB (2 mM). In a few lines: (§1)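 Differentiated HepaRG cells (passages 7–9) were grown 14 days in growth medium, then 14 days in differentiation medium, and returned to growth medium 3 days before a 24 h exposure to test compound (0.01–25 μM). CYP2B6 and CYP3A4 mRNA were measured by qRT-PCR (PBGD reference, comparative Ct) relative to PB (2 mM) and RIF (50 μM), respectively. EC25/EC50 were taken from dose-response curves.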

The subject of data set [2] is CYP2B6 mRNA (CAR-dependent). The data set is described as above. It counts as cell-based, human. As to conditions: human, differentiated HepaRG cells. In a few lines: as §1
Data set [3] has as its system ER target gene TFF1 mRNA in MCF-7 cells. The experiment in a line: Modulation of E2-induced TFF1 mRNA in MCF-7 cells. The settings on record: 25 μM, 24 h, co-exposure with E2. It counts as cell-based, human. In a few lines:
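MCF-7 cells (passages 15–18) in phenol red-free DMEM/F12 with 5% charcoal/dextran FBS were co-exposed for 24 h to test compound (25 μM) plus E2 (5 pM). TFF1 mRNA was measured by qRT-PCR: RT 50°C 20 min, 95°C 15 min, then 40 cycles of 95°C 15 s/60°C 60 s. PBGD was the reference gene, with comparative Ct analysis. Three independent experiments, n=6.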

Data set [4] has as its system PXR-dependent CYP3A4 mRNA in HepaRG cells. In words: PXR-agonistic response: induction of CYP3A4 mRNA in differentiated HepaRG cells. It counts as cell-based, human. The settings on record: 24 h. In a few lines:
as §1

Data set [5] has as its target T1, estrogen receptor (ER) (Homo sapiens, UniProt P03372). In words: ER-CALUX assay, ER-agonistic activity. As to conditions: T47D.Luc cells, 24 h; for ER-agonistic Response at 10 μM (% of E2max): relative to E2 (15 pM). Type of data set: cell-based. In a few lines: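 T47D.Luc cells (passages 22–25) stably carry pEREtataLuc and were exposed in phenol red-free DMEM/F12 with 5% charcoal/dextran FBS. Cells were seeded at 20,000 cells/cm2 and dosed 24 h later with test compound in DMSO for 24 h. They were then lysed (10 mM Tris, 2 mM DTT, 2 mM EGTA, pH 7.8) and luciferase measured. RLU minus DMSO control gave fold induction relative to E2 (15 pM) maximum.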

Data set [6] deals with T1, estrogen receptor (ER). In words: ER-CALUX assay, ER-antagonistic activity, co-exposure with E2. It counts as cell-based. The settings on record: T47D.Luc cells, 24 h; for ER-antagonistic Response at 25 μM (% of E2 response): in the presence of E2 (5 pM); for Modulation of E2-dependent induction of luciferase activity, in words: combined exposure with E2 (5 pM). In a few lines: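 ER-CALUX in T47D.Luc cells (passages 22–25) kept in phenol red-free DMEM/F12 with 5% charcoal/dextran FBS. Test compound in DMSO was co-exposed with E2 (5 pM) for 24 h, then cells were lysed at pH 7.8 and luciferase read. IC25/IC50 are concentrations inhibiting E2-induced luciferase by 25/50%, calculated from full dose-response curves. Three independent experiments in triplicate.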

Data set [7] has as its system ER target gene TFF1 mRNA in MCF-7 cells. In words: Induction of TFF1 mRNA in MCF-7 cells. Type of data set: cell-based, human. As to conditions: 25 μM, 24 h. In a few lines: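 MCF-7 cells (passages 15–18) were moved to phenol red-free DMEM/F12 with 5% charcoal/dextran FBS and 1% non-essential amino acids. After 24 h in fresh medium they were treated for 24 h with 25 μM test compound. TFF1 mRNA was quantified by one-step qRT-PCR (PBGD reference, comparative Ct) and expressed relative to maximal induction by E2 (15 pM). Three independent experiments, n=6.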

Data set [8] relates to all cell lines (T47D.Luc, MCF-7, LNCaP, HepaRG). The experiment in a line: Cytotoxicity, neutral red assay. Type of data set: cell-based, human. The settings on record: up to 25 μM concentration.
The subject of a further data set is AR. The settings on record: ref Hamers et al. 2011; cited from earlier work.
The test system of a further data set is ER. The settings on record: ref Hamers et al. 2011; cited from earlier work.
Data set [9] deals with AR target gene PSA mRNA in LNCaP cells. In words: Suppression of DHT-induced PSA mRNA in LNCaP cells. It counts as cell-based, human. As to conditions: 25 μM, 24-h co-exposure to 1 nM DHT. In a few lines:
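LNCaP cells (passages 4–6) were grown in RPMI-1640 with 10% FBS, then moved to phenol red-free RPMI-1640 with 5% dextran/charcoal-treated serum. After 24 h in fresh medium they were co-treated for 24 h with test compound and DHT (1 nM). PSA mRNA was measured by qRT-PCR (PBGD reference, comparative Ct) and expressed relative to DHT alone. Three independent experiments, n=6.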

The mark [10] stands for this setting: CYP3A4 mRNA, relative to RIF (50 μM).

T1 sequence (P03372 whole entry): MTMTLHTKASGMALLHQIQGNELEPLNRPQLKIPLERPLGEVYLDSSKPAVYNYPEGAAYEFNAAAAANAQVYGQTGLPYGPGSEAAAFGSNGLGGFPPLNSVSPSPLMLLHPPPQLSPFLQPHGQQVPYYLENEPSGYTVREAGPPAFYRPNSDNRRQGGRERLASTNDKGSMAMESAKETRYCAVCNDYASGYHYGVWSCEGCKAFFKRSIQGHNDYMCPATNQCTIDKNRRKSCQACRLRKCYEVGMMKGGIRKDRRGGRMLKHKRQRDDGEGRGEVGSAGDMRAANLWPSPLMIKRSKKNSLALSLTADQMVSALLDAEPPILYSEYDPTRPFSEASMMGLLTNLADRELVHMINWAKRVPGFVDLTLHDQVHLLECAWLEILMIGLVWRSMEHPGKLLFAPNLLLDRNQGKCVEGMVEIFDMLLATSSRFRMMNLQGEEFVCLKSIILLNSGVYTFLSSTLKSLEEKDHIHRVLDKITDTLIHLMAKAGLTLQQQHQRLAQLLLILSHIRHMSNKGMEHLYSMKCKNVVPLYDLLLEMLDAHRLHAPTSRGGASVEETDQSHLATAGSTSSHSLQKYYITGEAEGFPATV

In the case of `Clc1ccc(Cl)c(-c2c(Cl)ccc(Cl)c2Cl)c1Cl` [(+)-PCB 136, 2,2',3,3',6,6'-hexachlorobiphenyl], the “Activity towards RyR, in words” value in the data set on RyRs is reported as “no significant activity towards the RyR”. In [1], the “CAR-agonistic Maximum response at 5 μM (% of PB max)” value was 38 % of PB max and the “CAR-agonistic response EC25” value was determined as 1.0 µM. The EC50 at 24 h in [2] was 6.6 µM. For the same molecule, the “Effect on E2-induced TFF1 gene expression, in words” value (shortened to “Effect”) in data set [3] is on record as “significantly potentiated the E2-induced TFF1 gene expression”. Moreover, the “PXR-agonistic Maximum response at 25 μM (% of RIF max)” value in data set [4] (setting [10]) is 17 % of RIF max. At estrogen receptor (ER) [5], the “ER-mediated activity (induction of luciferase), in words” value (from here on “ER-mediated activity”) is “estrogenic; also recorded: strong ER-mediated activity” and the “ER-agonistic Response at 10 μM (% of E2max)” value was 89 % of E2max. Also, on estrogen receptor (ER) [6], the “ER-antagonistic Response at 25 μM (% of E2 response)” value was 123 % of E2 response and the “Modulation of E2-dependent induction of luciferase activity, in words” value is reported as “slightly potentiated E2-dependent induction of luciferase activity”. Moreover, the “Estrogenicity (TFF1 mRNA induction), in words” value in data set [7] is recorded as “relatively high estrogenicity”.
Consider `Clc1ccc(Cl)c(-c2c(Cl)ccc(Cl)c2Cl)c1Cl` [(−)-PCB 136, 2,2',3,3',6,6'-hexachlorobiphenyl], for which the “Activity towards RyR, in words” value in the data set on RyRs is recorded as “activate RyRs”. In addition, in data set [1], the “CAR-agonistic Maximum response at 5 μM (% of PB max)” value is given as 51 % of PB max and the “CAR-agonistic response EC25” value amounted to 0.7 µM. In addition, in data set [3], the “Effect” value was “inactive”. The “PXR-dependent CYP3A4 mRNA induction, in words” value in [4] is “significantly more potent inducer of PXR activity than (+)-PCB 136; also recorded: significantly more potent inducer of CYP3A4 mRNA than (+)-PCB 136”. Also, in data set [4] (setting [10]), the “PXR-agonistic Maximum response at 25 μM (% of RIF max)” value is recorded as 38 % of RIF max and the “PXR-agonistic response EC25” value stood at 7.4 µM. For the same molecule, at estrogen receptor (ER) [5], the “ER-mediated activity” value is “did not induce a significant increase of luciferase activity” and the “ER-agonistic Response at 10 μM (% of E2max)” value is reported as 27 % of E2max. Moreover, at estrogen receptor (ER) [6], the “ER-antagonistic Response at 25 μM (% of E2 response)” value was 27 % of E2 response and the “Modulation of E2-dependent induction of luciferase activity, in words” value was “exhibited antiestrogenic effects, especially at higher concentrations”.
Take `Clc1ccc(Cl)c(-c2c(Cl)ccc(Cl)c2Cl)c1Cl` (racemic) [(±)-PCB 136, 2,2',3,3',6,6'-hexachlorobiphenyl]: the Cytotoxicity entry in data set [8] is reported as “no cytotoxicity was observed”. In addition, the “Effect” value in data set [3] is “significantly potentiated the E2-induced TFF1 gene expression”. In the data set with AR, the “AR activity in luciferase reporter gene assays, in words” value was “AR-antagonistic”. Besides, the “ER activity in luciferase reporter gene assays, in words” value in the data set on ER was “ER-agonistic”. In data set [9], the “Antiandrogenic activity (suppression of DHT-induced PSA mRNA), in words” value is given as “significant antiandrogenic activity”. For the same molecule, on estrogen receptor (ER) [5], the “ER-mediated activity” value was “intermediate effect” and the “ER-agonistic Response at 10 μM (% of E2max)” value is on record as 63 % of E2max. For the same molecule, the “ER-antagonistic Response at 25 μM (% of E2 response)” value on estrogen receptor (ER) [6] is recorded as 81 % of E2 response.

What is called EC50 is the concentration that produces a half-maximal response. Lower therefore signals an effect from little substance.
